Source: ChEMBL document CHEMBL4033657, “N-Aryl-N'-ethyleneaminothioureas effectively inhibit acetylcholinesterase 1 from disease-transmitting mosquitoes” (Eur J Med Chem, 2017)
Active and inactive are the calls of the source. The calls are words filed in the database; no cut-off is given here.

Columns and labels:
Aedes aegypti [1] = assay: Inhibition of recombinant full length Aedes aegypti AChE1 expressed in baculovirus-infected Sf9 insect cells at 1 mM using acetylthiocholine iodide as substrate measured over 60 secs by Ellman's method
Summary of the method: (§1)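 Secreted, non-purified recombinant enzyme in growth medium, tested as enzyme source. Ellman assay at 30 °C in 0.1 M phosphate buffer pH 7.4 with 0.2 mM DTNB and 1 mM acetylthiocholine iodide; A412 followed over 60 s. Compound (100 mM DMSO stock) tested at eight concentrations, maximum 1 mM. Activity set relative to eight uninhibited controls per plate; IC50 from three-parameter variable-slope fit; 2-3 independent replicates.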

Acetylcholinesterase [2] = molecular target: T1, Acetylcholinesterase (Homo sapiens, UniProt P22303); assay: Inhibition of recombinant human AChE expressed in HEK293F cells up to 1 mM using acetylthiocholine iodide as substrate measured over 60 secs by Ellman's method; settings: HEK293; summary of the method: as §1
[3] = test system: Acetylcholinesterase (Anopheles gambiae), Q869C3 [G122S]; assay: Inhibition of recombinant full length Anopheles gambiae AChE1 G122S mutant expressed in baculovirus-infected Sf9 insect cells up to 1 mM using acetylthiocholine iodide as substrate measured over 60 secs by Ellman's method; summary of the method: as §1
[4] = molecular target: Acetylcholinesterase (Anopheles gambiae) (UniProt Q869C3); assay: Inhibition of recombinant full length Anopheles gambiae AChE1 expressed in baculovirus-infected Sf9 insect cells at 1 mM using acetylthiocholine iodide as substrate measured over 60 secs by Ellman's method; summary of the method: as §1
[5] = Selectivity ratio of IC50 for recombinant human AChE expressed in HEK293F cells to IC50 for recombinant full length Anopheles gambiae AChE1 expressed in baculovirus-infected Sf9 insect cells
Summary of the method: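 Ratio of the hAChE IC50 divided by the higher of the AgAChE1 or AaAChE1 IC50. Each IC50 came from an Ellman assay (1 mM acetylthiocholine, 0.2 mM DTNB, pH 7.4, 30 °C) with eight concentrations up to 1 mM, using 2-3 replicates.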

Acetylcholinesterase [6] = molecular target: T1, Acetylcholinesterase; assay: Inhibition of recombinant human AChE expressed in HEK293F cells using acetylthiocholine iodide as substrate measured over 60 secs by Ellman's method; design: species or system HEK293
Acetylcholinesterase [7] = molecular target: Acetylcholinesterase (Anopheles gambiae, UniProt Q869C3, G122S); assay: Inhibition of recombinant full length Anopheles gambiae AChE1 G122S mutant expressed in baculovirus-infected Sf9 insect cells using acetylthiocholine iodide as substrate measured over 60 secs by Ellman's method
[8] = Inhibition of recombinant full length Aedes aegypti AChE1 expressed in baculovirus-infected Sf9 insect cells using acetylthiocholine iodide as substrate measured over 60 secs by Ellman's method; summary of the method: as §1
Acetylcholinesterase [9] = molecular target: Acetylcholinesterase (Anopheles gambiae, UniProt Q869C3); assay: Inhibition of recombinant full length Anopheles gambiae AChE1 expressed in baculovirus-infected Sf9 insect cells using acetylthiocholine iodide as substrate measured over 60 secs by Ellman's method
Anopheles gambiae [10] = assay: Insecticidal activity against 3rd instar larvae of Anopheles gambiae Kisumu assessed as mortality at 500 uM administered via de-chlorinated tap water after 48 hrs; type: functional
Anopheles gambiae [11] = assay: Insecticidal activity against 3rd instar larvae of Anopheles gambiae Kisumu assessed as mortality at 500 uM administered via de-chlorinated tap water after 24 hrs; type: functional
Summary of the method: (§2)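 Kenyan strains were reared at 27-28 °C, about 80% humidity, 12/12 h light. Per compound and concentration, 25 third-instar larvae were placed in 100 ml de-chlorinated water containing the compound and kept under insectary conditions. The negative control was plain water; the positive control was propoxur at 25 µM. Mortality was scored at 24 h; 75 treated and 50 control larvae in total.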

Anopheles gambiae [12] = assay: Insecticidal activity against five days old adult Anopheles gambiae Kisumu assessed as mortality at 100 mM applied topically on upper part of pronotum after 48 hrs (reference value: 15 to 24%); type: functional; settings: topical
Aedes aegypti [13] = assay: Insecticidal activity against five days old adult Aedes aegypti Mombasa assessed as mortality at 2 mM applied topically on upper part of pronotum after 24 hrs (reference value: 2 to 10%); type: functional; settings: topical
Aedes aegypti [14] = assay: Insecticidal activity against five days old adult Aedes aegypti Mombasa assessed as mortality at 0.2 nmol applied topically on upper part of pronotum after 24 hrs; type: functional
Aedes aegypti [15] = assay: Insecticidal activity against 3rd instar larvae of Aedes aegypti Mombasa assessed as mortality at 50 uM administered via de-chlorinated tap water after 24 hrs; type: functional; summary of the method: as §2
Aedes aegypti [16] = assay: Insecticidal activity against five days old adult Aedes aegypti Mombasa assessed as mortality at 10 mM applied topically on upper part of pronotum after 24 hrs (reference value: 3 to 15%); type: functional; settings: topical
Anopheles gambiae [17] = assay: Insecticidal activity against five days old adult Anopheles gambiae Kisumu assessed as mortality at 10 mM applied topically on upper part of pronotum after 48 hrs (reference value: 14 to 22%); type: functional; settings: topical
Anopheles gambiae [18] = assay: Insecticidal activity against five days old adult Anopheles gambiae Kisumu assessed as mortality at 2 mM applied topically on upper part of pronotum after 24 hrs (reference value: 3 to 17%); type: functional; settings: topical
Aedes aegypti [19] = assay: Insecticidal activity against five days old adult Aedes aegypti Mombasa assessed as mortality at 100 mM applied topically on upper part of pronotum after 48 hrs (reference value: 7 to 8%); type: functional; settings: topical
Anopheles gambiae [20] = assay: Insecticidal activity against five days old adult Anopheles gambiae Kisumu assessed as mortality at 10 mM applied topically on upper part of pronotum after 24 hrs (reference value: 8 to 16%); type: functional; settings: topical
Aedes aegypti [21] = assay: Insecticidal activity against five days old adult Aedes aegypti Mombasa assessed as mortality at 100 mM applied topically on upper part of pronotum after 24 hrs (reference value: 3%); type: functional; settings: topical
Aedes aegypti [22] = assay: Insecticidal activity against five days old adult Aedes aegypti Mombasa assessed as mortality at 1 nmol applied topically on upper part of pronotum after 24 hrs; type: functional
Aedes aegypti [23] = assay: Insecticidal activity against 3rd instar larvae of Aedes aegypti Mombasa assessed as mortality at 500 uM administered via de-chlorinated tap water after 24 hrs; type: functional; summary of the method: as §2
Anopheles gambiae [24] = assay: Insecticidal activity against five days old adult Anopheles gambiae Kisumu assessed as mortality at 0.2 nmol applied topically on upper part of pronotum after 24 hrs; type: functional
Anopheles gambiae [25] = assay: Insecticidal activity against five days old adult Anopheles gambiae Kisumu assessed as mortality at 100 mM applied topically on upper part of pronotum after 24 hrs (reference value: 9 to 10%); type: functional; settings: topical
Anopheles gambiae [26] = assay: Insecticidal activity against 3rd instar larvae of Anopheles gambiae Kisumu assessed as mortality at 50 uM administered via de-chlorinated tap water after 48 hrs; type: functional
Anopheles gambiae [27] = assay: Insecticidal activity against 3rd instar larvae of Anopheles gambiae Kisumu assessed as mortality at 50 uM administered via de-chlorinated tap water after 24 hrs; type: functional; summary of the method: as §2
Aedes aegypti [28] = assay: Insecticidal activity against 3rd instar larvae of Aedes aegypti Mombasa assessed as mortality at 500 uM administered via de-chlorinated tap water after 48 hrs (reference value: 0 to 2%); type: functional
Aedes aegypti [29] = assay: Insecticidal activity against five days old adult Aedes aegypti Mombasa assessed as mortality at 2 mM applied topically on upper part of pronotum after 48 hrs (reference value: 3 to 12%); type: functional; settings: topical
Anopheles gambiae [30] = assay: Insecticidal activity against five days old adult Anopheles gambiae Kisumu assessed as mortality at 2 mM applied topically on upper part of pronotum after 48 hrs (reference value: 13 to 38%); type: functional; settings: topical
Anopheles gambiae [31] = assay: Insecticidal activity against five days old adult Anopheles gambiae Kisumu assessed as mortality at 1 nmol applied topically on upper part of pronotum after 24 hrs; type: functional
Aedes aegypti [32] = assay: Insecticidal activity against five days old adult Aedes aegypti Mombasa assessed as mortality at 10 mM applied topically on upper part of pronotum after 48 hrs (reference value: 3 to 15%); type: functional; settings: topical
Aedes aegypti [33] = assay: Insecticidal activity against five days old adult Aedes aegypti Mombasa assessed as mortality at 10 nmol applied topically on upper part of pronotum after 24 hrs; type: functional
Aedes aegypti [34] = assay: Insecticidal activity against 3rd instar larvae of Aedes aegypti Mombasa assessed as mortality at 50 uM administered via de-chlorinated tap water after 48 hrs (reference value: 0 to 4%); type: functional
Anopheles gambiae [35] = assay: Insecticidal activity against five days old adult Anopheles gambiae Kisumu assessed as mortality at 10 nmol applied topically on upper part of pronotum after 24 hrs; type: functional

Compound: S=C(NCCN1CCOCC1)Nc1ccc(Cl)cc1
- inhibition (Aedes aegypti [1]): inactive
- inhibition (Acetylcholinesterase [2]): inactive
- inhibition [3]: inactive
- inhibition [4]: inactive

Compound: CN(C)CCN=C(S)Nc1ccccc1Cl
- Ratio IC50 [5]: > 12

Compound: FC(F)(F)c1ccc(NC(=S)NCCN2CCCCC2)cc1
- IC50 (Acetylcholinesterase [6]): > 200 µM
- IC50 (Acetylcholinesterase [7]): > 200 µM
- IC50 [8]: > 200 µM
- IC50 (Acetylcholinesterase [9]): > 200 µM

Compound: CN(C)CC/N=C(/S)Nc1ccc(S(N)(=O)=O)cc1
- IC50 (Acetylcholinesterase [6]): > 200 µM
- Ratio IC50 [5]: > 2.7
- IC50 [8]: 56 µM
- inhibition [3]: inactive
- IC50 (Acetylcholinesterase [9]): 74 µM

Compound: CN(C)CCN=C(S)Nc1cccc(Cl)c1
- IC50 (Acetylcholinesterase [6]): 140 µM
- IC50 (Acetylcholinesterase [7]): > 200 µM
- Ratio IC50 [5]: 1
- IC50 [8]: 83 µM
- IC50 (Acetylcholinesterase [9]): 96 µM

Compound: COc1ccc(NC(=S)NCCN(C)C)cc1
- mortality at 500 µM (Anopheles gambiae [10]): 16%
- mortality at 500 µM (Anopheles gambiae [11]): 3%
- mortality at 100000 µM (Anopheles gambiae [12]): 67%
- IC50 (Acetylcholinesterase [6]): > 200 µM
- mortality at 2000 µM (Aedes aegypti [13]): 11%
- mortality (Aedes aegypti [14]): 1%
- mortality at 50 µM (Aedes aegypti [15]): 4%
- mortality at 10000 µM (Aedes aegypti [16]): 12%
- mortality at 10000 µM (Anopheles gambiae [17]): 50%
- mortality at 2000 µM (Anopheles gambiae [18]): 17%
- mortality at 100000 µM (Aedes aegypti [19]): 17%
- IC50 (Acetylcholinesterase [7]): > 200 µM
- mortality at 10000 µM (Anopheles gambiae [20]): 43%
- mortality at 100000 µM (Aedes aegypti [21]): 12%
- mortality (Aedes aegypti [22]): 0%
- mortality at 500 µM (Aedes aegypti [23]): 1%
- mortality (Anopheles gambiae [24]): 0%
- mortality at 100000 µM (Anopheles gambiae [25]): 59%
- mortality at 50 µM (Anopheles gambiae [26]): 5%
- mortality at 50 µM (Anopheles gambiae [27]): 4%
- mortality at 500 µM (Aedes aegypti [28]): 3%
- mortality at 2000 µM (Aedes aegypti [29]): 11%
- IC50 [8]: > 200 µM
- mortality at 2000 µM (Anopheles gambiae [30]): 36%
- mortality (Anopheles gambiae [31]): 32%
- mortality at 10000 µM (Aedes aegypti [32]): 21%
- mortality (Aedes aegypti [33]): 12%
- mortality at 50 µM (Aedes aegypti [34]): 5%
- mortality (Anopheles gambiae [35]): 55%
- IC50 (Acetylcholinesterase [9]): > 200 µM
